IDH1 mut inh – inhibitors of IDH1 R132H reductase, primary screen, biochemical, plate reader, single point; Isocitrate dehydrogenase [NADP] cytoplasmic (Homo sapiens), O75874; diaphorase/resazurin fluorescence, 60 min; inhibition, % at 10 µM; 70,000 tested, 0.18% active; AID 624101, 2012; in the data active = inhibition above about 34%; inconclusive = no clear call, values can overlap the other calls; inactive = below about 11%;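 also: 0% = DMSO and 100% = no enzyme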
GASC1 inh – inhibitors of GASC-1 (KDM4C) histone demethylase, primary screen, biochemical, single concentration HTS. Lysine-specific demethylase 4C (Homo sapiens), Q9H3R0. GST-KDM4C 2-372, H3K9me3 peptide, LANCE TR-FRET. inhibition, % at 12.5 µM. 96,000 tested, 0.15% active. AID 720574, 2013;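 active = mean replicate inhibition above about 25%, with at least 55% of replicates also reaching it, limit read from the data, passing the limit was not always enough; inconclusive = only one of those two conditions met; inactive = neither condition met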
Target sequence (Q9H3R0 2-372 limits assumed): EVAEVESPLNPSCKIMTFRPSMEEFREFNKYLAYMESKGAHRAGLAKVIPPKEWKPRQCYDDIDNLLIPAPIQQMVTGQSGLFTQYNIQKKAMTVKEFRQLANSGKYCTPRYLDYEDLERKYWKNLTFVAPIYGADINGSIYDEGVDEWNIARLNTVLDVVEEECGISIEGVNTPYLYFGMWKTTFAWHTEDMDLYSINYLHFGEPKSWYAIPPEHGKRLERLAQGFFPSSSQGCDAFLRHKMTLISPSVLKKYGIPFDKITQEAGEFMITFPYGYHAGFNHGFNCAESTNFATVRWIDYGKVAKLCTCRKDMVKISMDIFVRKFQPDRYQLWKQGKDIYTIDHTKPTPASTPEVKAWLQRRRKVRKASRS
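System: N-terminal GST-fused human GASC-1 (KDM4C) fragment, residues 2-372; amount: enzyme final amount 10 nM; incubation: reaction 30 min RT, detection step 1 h RT; medium: HEPES buffer, pH 7.5, plus ascorbate; technique: LANCE TR-FRET, Eu antibody, ULight-streptavidin, EDTA, ex 340 nm, em 618/671 nm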
Pf Dd2 growth – P. falciparum Dd2 growth inhibitors, primary screen, SYBR Green fluorescence, single dose replicates; 72 h; stronger effect = lower value; activity change, % at 10 µM; 94,000 tested, 2.3% active; AID 1159554, 2015; in the data active = activity change below about -80%; inconclusive = no clear call, values can overlap the other calls
T cruzi growth-1 – T. cruzi intracellular proliferation inhibitors, primary screen, cell-based, beta-gal Tulahuen parasites, NIH3T3 host, luminescence. T. cruzi beta-gal in NIH3T3, GalScreen luminescence, 90 h. 77,000 tested, 5.9% active. inhibition, % at 8.34 µM;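 active = mean inhibition above about 93%, with at least 55% of replicates each passing it, limit read from the data, passing the limit was not always enough; inconclusive = only one of those two conditions holds; inactive = neither condition holds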
T cruzi growth-2 – T. cruzi intracellular proliferation inhibitors, confirmation, cell-based, NIH3T3 host, beta-gal parasite, luminescence, cherry-pick; shares compounds with T cruzi growth-1; T. cruzi beta-gal in NIH3T3, GalScreen luminescence, 90 h; inhibition, % at 8.35 µM; 5,600 tested, 72% active; AID 651739, 2012;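 active = mean replicate inhibition above about 95% and at least 55% of replicates individually reaching it, limit read from the data; inconclusive = only one of the two criteria is met; inactive = neither criterion is met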
T cruzi growth-3 – inhibitors of intracellular T. cruzi replication, confirmation, NIH3T3 host cells, beta-gal parasites, cherry-pick, set 2. T. cruzi beta-gal in NIH3T3, GalScreen luminescence, 90 h. shares compounds with T cruzi growth-1. inhibition, % at 2.09 µM. 5,600 tested, 21% active;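 active = mean inhibition above about 95%, with at least 55% of replicates also reaching it, limit read from the data; inconclusive = meets just one of the two conditions; inactive = meets neither condition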;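 also: plate controls were neutral control median for no effect and positive control median for full effect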
3T3 cytotox – cytotoxicity in mouse NIH/3T3 fibroblasts, confirmation, cytotoxicity control for T. cruzi proliferation inhibitor project, cell-based, cherry-pick, single point | shares compounds with T cruzi growth-1 | NIH/3T3 viability, CellTiter-Glo ATP luminescence, 90 h | cytotoxicity (signal decrease), % at 8.35 µM | 5,600 tested, 14% active;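 active = mean signal decrease across replicates above about 35% based on untreated-well scatter, with enough replicates individually passing, limit read from the data; inconclusive = no rule stated though some were filed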;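 also: 0% = median of neutral control wells and 100% = median of positive control wells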
3T3 cytotox 2 – NIH/3T3 fibroblast cytotoxicity, confirmation, cytotoxicity control, cell-based, cherry-pick, single point, set 2 | shares compounds with T cruzi growth-1 | NIH/3T3 viability, CellTiter-Glo ATP luminescence, 90 h | inhibition, % at 24.9 µM | 5,600 tested, 56% active | AID 651744, 2012;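 active = mean loss of cell viability signal at or above a set limit, and enough replicates individually reaching it; inconclusive = meets only the mean limit or only the replicate share; inactive = meets neither condition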;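 also: 0% = median of neutral control wells and 100% = median of positive control wells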
Active calls of the source: *; u = inconclusive; x = not tested or not shown. This is a sample that favours compounds with a hit; in the whole collection about 5.9% have one here.

SMILES	IDH1 mut inh	GASC1 inh	Pf Dd2 growth	T cruzi growth-1	T cruzi growth-2	T cruzi growth-3	3T3 cytotox	3T3 cytotox 2
COc1cccc(NC(=O)N(C)C[C@@H]2Oc3cc(-c4ccccc4F)ccc3S(=O)(=O)N([C@@H](C)CO)C[C@@H]2C)c1	x	x	-60	87	x	x	x	x
C[C@@H]1CN([C@H](C)CO)C(=O)c2cccc(NC(=O)C3CC3)c2O[C@H]1CN(C)Cc1ccc(C(=O)Nc2ccccc2N)cc1	x	2	-46	102*	110*	93	6	30*
CC(C)(C)C1CCc2c(sc(NC(=S)NC(=O)c3cc4ccccc4o3)c2C(N)=O)C1 (configuration not stated)	0	x	x	x	x	x	x	x
C[C@@H]1CN([C@H](C)CO)S(=O)(=O)c2ccc(C#CCN(C)C)cc2O[C@H]1CN(C)CC1CCCC1	0	2	-77	104*	107*	69	11	104*
COc1cccc(-c2ccc3c(c2)O[C@@H](CN(C)Cc2cccnc2)[C@@H](C)CN([C@@H](C)CO)S3(=O)=O)c1	5	0	-28	95*	u	72	16	53*
COc1ccc(S(=O)(=O)Nc2ccc3c(c2)C(=O)N([C@@H](C)CO)C[C@H](C)[C@@H](CN(C)C(=O)Nc2ccccc2)OCCCC[C@H](C)O3)cc1	x	1	-51	10	x	x	x	x
CCCCn1c2ccccc2c2nnc(SCCN3CCOCC3)nc21	1	x	x	x	x	x	x	x
CN(C)C(=O)c1cccc(-c2ccc([C@H]3[C@@H](CO)N4CCCCN(Cc5cccnc5)C[C@@H]34)cc2)c1	x	0	-25	101*	u	88	-10	-15
CC(C)CC#Cc1ccc2c(c1)O[C@H](CN(C)Cc1cncnc1)[C@H](C)CN([C@@H](C)CO)S2(=O)=O	-10	-1	-3	50	x	x	x	x
COc1ccc(CN(C)C[C@@H]2OCCCC[C@H](C)Oc3ccc(NC(=O)Nc4ccc5c(c4)OCO5)cc3C(=O)N([C@H](C)CO)C[C@H]2C)cc1	1	-1	-52	52	x	x	x	x
COc1ccc(NC(=O)CCSc2ccc([N+](=O)[O-])cc2)cc1	0	x	x	x	x	x	x	x
CCc1ccc(OCC(=O)Nc2cccc(-c3nc4cc(Cl)ccc4o3)c2C)cc1	0	x	x	x	x	x	x	x
O=C(Nc1cc(Cl)cc(Cl)c1)N[C@@H]1CC[C@@H](CCNS(=O)(=O)c2cccc(F)c2)O[C@@H]1CO	0	0	-26	147*	104*	3	10	65*
N#C[C@@H]1[C@@H](c2ccccc2)[C@H](CO)N1C(=O)CN1CCOCC1	x	-1	23	64	x	x	x	x
CCn1c(SCC(=O)Nc2c(C)cc(C)cc2C)nnc1-c1ccccc1C	0	x	x	x	x	x	x	x
COc1cccc(S(=O)(=O)N2CC[C@@H]3[C@H](CO)Nc4ccc(C#Cc5cccnc5)cc4[C@@H]32)c1	x	-1	-8	110*	108*	71	29	22
C[C@H]1CN([C@@H](C)CO)C(=O)c2cccc(NC(=O)CCCCCC(=O)Nc3ccccc3N)c2O[C@@H]1CN(C)Cc1ccc2c(c1)OCO2	x	12	-92*	127*	107*	108*	-1	25*
COc1cccc(CN2CCCCN3[C@@H](CO)[C@@H](c4ccc(C#Cc5cccnc5)cc4)[C@@H]3C2)c1	x	0	-73	118*	104*	u	27	104*
COc1cc2nc(CCN3C(=O)c4ccccc4C3=O)oc(=O)c2cc1OC	0	x	x	x	x	x	x	x
CS(=O)(=O)N(CC(=O)Nc1cccc2ccccc12)c1ccc(I)cc1	0	x	x	x	x	x	x	x
CC(C)C#Cc1ccc([C@H]2[C@@H](CO)N3CCCCN(C(=O)c4ccc5c(c4)OCO5)C[C@@H]23)cc1	x	-2	-1	99*	110*	106*	68*	50*
O=C(C1CCCC1)N1CCCCN2[C@H](CO)[C@H](c3ccc(C#CC4CC4)cc3)[C@H]2C1	x	x	-21	113*	104*	79	4	37*
CC=Cc1ccc2n(c1=O)C[C@H]1[C@H](CO)[C@@H](C(=O)NCCC)[C@@H]2N1C(=O)C1CC1 (mixture of isomers)	x	0	-2	112*	99*	9	14	20
C[C@@H]1CN([C@H](C)CO)C(=O)c2cc(NC(=O)Cc3cn(C)c4ccccc34)ccc2O[C@@H]1CN(C)Cc1ccc(Cl)c(Cl)c1	0	0	-9	102*	99*	59	16	37*
COc1ccccc1C#Cc1ccc2c(c1)[C@H]1[C@H](CCN1C(=O)c1ccc(F)cc1)[C@@H](CO)N2	x	-3	-65	x	x	x	x	x
SMILES	IDH1 mut inh	GASC1 inh	Pf Dd2 growth	T cruzi growth-1	T cruzi growth-2	T cruzi growth-3	3T3 cytotox	3T3 cytotox 2
C[C@@H]1CN([C@@H](C)CO)S(=O)(=O)c2ccc(Br)cc2O[C@@H]1CN(C)S(=O)(=O)c1ccc(F)cc1	1	x	-11	34	x	x	x	x
C[C@H]1CCCCO[C@H](CN(C)C(=O)C2CCCCC2)[C@@H](C)CN([C@@H](C)CO)C(=O)c2cc(NC(=O)Nc3ccc(C(F)(F)F)cc3)ccc2O1	0	2	u	121*	96*	111*	-4	31*
Cc1ccccc1S(=O)(=O)N1CC[C@@H]2[C@H](CO)N(C)c3ccc(Br)cc3[C@@H]21	x	0	-5	131*	107*	37	11	72*
C[C@H](CO)N1C[C@H](C)[C@H](CN(C)S(C)(=O)=O)Oc2cc(C#Cc3ccc(F)cc3)ccc2S1(=O)=O	-3	8	-26	115*	103*	71	12	51*
COc1cccc(C(=O)NC(NCC2CCCO2)(C(F)(F)F)C(F)(F)F)c1 (configuration not stated)	-1	x	x	x	x	x	x	x
CCOc1ccccc1CNc1nc2nc(C)c(Cl)c(C)n2n1	0	x	x	x	x	x	x	x
CC(=O)Nc1ccc(S(=O)(=O)NC2(C(F)(F)F)C(=O)N(c3ccc(C(C)C)cc3)C(C)=C2C(C)=O)cc1 (configuration not stated)	0	x	x	x	x	x	x	x
COc1cccc(C(=O)NC(c2ccc(Cl)cc2)c2c(O)ccc3ccccc23)c1 (configuration not stated)	0	x	x	x	x	x	x	x
COc1ccc(S(=O)(=O)N(C)C[C@H]2OCCCC[C@H](C)Oc3ccc(NC(=O)NC4CCCCC4)cc3C(=O)N([C@H](C)CO)C[C@@H]2C)cc1	-1	0	-64	104*	112*	7	0	2

High-throughput results deposited in PubChem BioAssay by Broad Institute.
